Laboratory results: publication PMC2864424 (Current Chemical Genomics, 2010)
Read-outs that look alike come from different tables or passages of the source.

Legend:
[1] = tested on: OATP1B1 and OATP1B3 (not distinguished); format: cell-based, human; conditions: human, CHO cells stably expressing OATP1B1 or OATP1B3, pH 7.4, probe FMTX, 5 µM
OATP1B3 [2] = target: T1, OATP1B3 (Homo sapiens, UniProt Q9NPD5); format: cell-based; conditions: for preferential inhibition of OATP1B3-mediated FMTX transport: compared with OATP1B1
T1 sequence (Q9NPD5 1-702): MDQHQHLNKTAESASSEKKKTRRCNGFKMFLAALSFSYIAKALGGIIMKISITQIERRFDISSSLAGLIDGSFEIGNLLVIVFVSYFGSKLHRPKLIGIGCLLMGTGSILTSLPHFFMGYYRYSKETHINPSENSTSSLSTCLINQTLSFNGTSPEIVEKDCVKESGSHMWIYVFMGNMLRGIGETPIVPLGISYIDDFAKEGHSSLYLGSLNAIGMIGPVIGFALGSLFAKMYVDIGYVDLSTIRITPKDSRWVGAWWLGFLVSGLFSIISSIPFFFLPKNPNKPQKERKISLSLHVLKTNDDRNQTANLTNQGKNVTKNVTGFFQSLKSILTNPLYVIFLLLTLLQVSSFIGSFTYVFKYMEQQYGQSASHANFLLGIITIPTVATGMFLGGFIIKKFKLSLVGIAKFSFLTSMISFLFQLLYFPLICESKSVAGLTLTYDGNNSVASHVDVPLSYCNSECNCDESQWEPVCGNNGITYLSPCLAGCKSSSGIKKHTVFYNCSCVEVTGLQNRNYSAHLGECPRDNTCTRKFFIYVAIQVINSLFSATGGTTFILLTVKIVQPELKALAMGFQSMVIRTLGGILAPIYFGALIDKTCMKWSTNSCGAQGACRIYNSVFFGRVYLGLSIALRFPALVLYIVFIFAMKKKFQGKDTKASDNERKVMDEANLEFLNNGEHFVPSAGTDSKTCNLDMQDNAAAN

OATP1B1 [3] = target: T2, OATP1B1 (Homo sapiens, UniProt Q9Y6L6); format: cell-based; conditions: for preferential / selective inhibition of OATP1B1-mediated FMTX transport: compared with OATP1B3
T2 sequence (Q9Y6L6 1-691): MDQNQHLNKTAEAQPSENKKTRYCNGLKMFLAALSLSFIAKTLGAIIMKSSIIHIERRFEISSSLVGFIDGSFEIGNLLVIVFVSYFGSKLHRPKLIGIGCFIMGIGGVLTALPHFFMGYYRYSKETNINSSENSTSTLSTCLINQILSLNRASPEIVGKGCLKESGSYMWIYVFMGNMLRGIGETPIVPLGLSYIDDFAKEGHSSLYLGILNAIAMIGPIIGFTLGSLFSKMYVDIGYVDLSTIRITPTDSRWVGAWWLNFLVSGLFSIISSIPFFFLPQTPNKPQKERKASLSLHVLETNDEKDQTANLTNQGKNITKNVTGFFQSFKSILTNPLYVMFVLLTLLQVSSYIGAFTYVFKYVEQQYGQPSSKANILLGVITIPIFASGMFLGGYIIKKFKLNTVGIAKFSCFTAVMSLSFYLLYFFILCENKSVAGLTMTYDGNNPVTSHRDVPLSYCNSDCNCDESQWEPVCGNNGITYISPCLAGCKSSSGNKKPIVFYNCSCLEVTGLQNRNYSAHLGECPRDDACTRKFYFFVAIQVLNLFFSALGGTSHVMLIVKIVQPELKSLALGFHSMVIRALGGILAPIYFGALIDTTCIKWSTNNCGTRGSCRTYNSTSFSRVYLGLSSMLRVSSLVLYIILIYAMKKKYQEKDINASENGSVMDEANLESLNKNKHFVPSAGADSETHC

OATP1B3 [4] = target: T1, OATP1B3; format: cell-based
How it was run: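 Stably transfected CHO cells were grown at 37 °C, 5% CO2 in DMEM with 10% FBS, L-proline and 500 μg/ml G-418, passaged twice weekly and used up to passage 55. Cells were washed with 37 °C uptake buffer (pH 7.4) and incubated with fluorescent compound at 37 °C. Cells were then washed four times with ice-cold buffer and lysed in 1% Triton X-100. Fluorescence was read at 485/528 nm, with Vmax expressed per mg protein per min.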

OATP1B1 [5] = target: T2, OATP1B1; format: cell-based; conditions: 24-well plates
OATP1B1 [6] = conditions: read-out: Ki, inhibition of OATP1B1-mediated pitavastatin uptake; cited from earlier work
OATP2B1 = conditions: cited from earlier work
OATP1B1 and OATP1B3 = format: cell-based, human; conditions: primary screen of FMTX uptake by OATP1B1 or OATP1B3
wild-type CHO cells = assay: FMTX uptake into wild-type CHO cells, 96-well plates; format: cell-based, Chinese Hamster; conditions: 5 μM FMTX, 30 min, room temperature
How it was run: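 Cells were washed three times with room-temperature buffer and given 5 µM FMTX for 30 min at room temperature. They were then washed four times and lysed in 1% Triton X-100 in PBS. Fluorescence was read at ex 485/em 528 nm.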

[7] = substrate: O=C1OC2(c3ccc(O)cc3Oc3cc(O)ccc32)c2ccccc21; format: cell-based, human; conditions: other: 37 °C, 2 min, 24-well plates, net uptake
[8] = 5 μM FMTX, 30 min, room temperature, 96-well plates
[9] = 5 μM FMTX, 30 min, room temperature, 96-well plates, no inhibitor

In the case of `CCN1C[C@]2(COC)[C@H](O)C[C@H](OC)[C@@]34[C@@H]5C[C@@]6(O)[C@H](OC(=O)c7ccccc7)[C@@H]5[C@@](OC(C)=O)([C@@H]([C@H](OC)[C@H]23)[C@@H]14)[C@@H](O)[C@@H]6OC` [Aconitine], the IC50 at 30 min [1] is reported as over 100 µM.

In the case of `C[C@H]1C[C@H]2[C@@H]3CCC4=CC(=O)C=C[C@]4(C)[C@@]3(Cl)[C@@H](O)C[C@]2(C)[C@@]1(O)C(=O)CO` [Beclomethasone], the “selectivity for OATP1B3 over OATP1B1” value (OATP1B3 [2]; FMTX uptake IC50 values) is reported as “about 5 fold”, the “preferential inhibition of OATP1B3-mediated FMTX transport” value (shortened to “preferential inhibition”) (OATP1B3 [2]) is reported as “preferential inhibitors” and the “preferential inhibition” value (OATP1B3 [2]; listed as beclamethasone) is reported as “preferentially inhibited OATP1B3”.

With `CC(C)C[C@H]1C(=O)N2CCC[C@H]2[C@]2(O)O[C@](NC(=O)[C@@H]3C=C4c5cccc6[nH]cc(c56)C[C@H]4N(C)C3)(C(C)C)C(=O)N12` [Ergocryptine] the “preferential / selective inhibition of OATP1B1-mediated FMTX transport” value (shortened to “preferential / selective inhibition”) (OATP1B1 [3]) was “preferentially inhibited OATP1B1”.

Work on `CCOC(=O)c1cncn1[C@H](C)c1ccccc1` [Etomidate] yielded an IC50 at 30 min [1] of over 100 µM.

For `O=C(COc1ccc(Cl)cc1)N1CCN(Cc2ccc3c(c2)OCO3)CC1` [Fipexide], the “preferential / selective inhibition” value (OATP1B1 [3]) was “preferentially inhibited OATP1B1”.

Work on `Cc1ncc([N+](=O)[O-])n1CCO` [Metronidazole] yielded an IC50 at 30 min [1] of over 100 µM.

With `CCOC(=O)Nc1ccc2c(c1)N(C(=O)CCN1CCOCC1)c1ccccc1S2` [Moricizine] the “preferential inhibition” value (OATP1B3 [2]) was “preferentially inhibited OATP1B3”.

With `O=C(O)c1cccnc1Nc1cccc(C(F)(F)F)c1` [Niflumic acid] the “preferential / selective inhibition” value (OATP1B1 [3]) was “preferentially inhibited OATP1B1”.

For `CCOc1cc(CC(=O)N[C@@H](CC(C)C)c2ccccc2N2CCCCC2)ccc1C(=O)O` [Repaglinide], the “preferential / selective inhibition” value (OATP1B1 [3]) was “preferentially inhibited OATP1B1”.

In the case of `O=c1[nH]c(=O)n([C@H]2C[C@H](O)[C@@H](CO)O2)cc1C(F)(F)F` [Trifluridine], the IC50 at 30 min [1] is reported as over 100 µM.

With `O=C1OC2(c3ccc(O)cc3Oc3cc(O)ccc32)c2ccccc21` [fluorescein] the Km at 2 min (OATP1B3 [4]; human, CHO cells stably expressing OATP1B3, pH 7.4) was 82 ± 10 µM and the “transported by OATP1B1” value (OATP1B1 [5]; 1 µM, 30 min) was “transported”.

In the case of `CN(Cc1cnc2nc(N)nc(N)c2n1)c1ccc(C(=O)N[C@@H](CCC(=O)O)C(=O)O)cc1` [methotrexate], the inhibition at 30 min, 100 µM [1] is listed as 30% and the Ki (OATP1B1 [6]) is listed as over 300 µM.

For `CC(=O)[C@H]1CC[C@H]2[C@@H]3CCC4=CC(=O)CC[C@]4(C)[C@H]3CC[C@]12C` [progesterone], the “effect on OATP2B1-mediated estrone-3-sulfate uptake” value (OATP2B1) is listed as “stimulate”, the EC50 (OATP1B3 [2]) is listed as 0.2 µM and the “effect on OATP1B3-mediated FMTX uptake” value (OATP1B3 [2]; [8]) is listed as “stimulated”. For the same molecule, the IC50 (OATP1B1 [3]) was 5.4 ± 1.9 µM and the “effect on OATP1B1-mediated FMTX uptake” value (OATP1B1 [3]; [8]) was “inhibited”.

For `CC(C)(C)NC(=O)[C@@H]1C[C@@H]2CCCC[C@@H]2CN1C[C@@H](O)[C@H](Cc1ccccc1)NC(=O)[C@H](CC(N)=O)NC(=O)c1ccc2ccccc2n1` [saquinavir], the “Prestwick library screening result” value (OATP1B1 and OATP1B3) was “strongest inhibitors”.

With Alexa Fluor® 488 methotrexate [AMTX] the “substrate of OATP1B3” value (OATP1B3 [4]; 1 µM, 30 min, 24-well plates) was “not transported”.

For Bromocryptine, the “preferential / selective inhibition” value (OATP1B1 [3]) was “preferentially inhibited OATP1B1”.

For fluorescein-methotrexate [FMTX], the “typical uptake, OATP1B3-expressing cells” value (OATP1B3 [2]; [8]) was 33,880 ± 3,645 fluorescent units, the “signal-to-basal ratio of uptake, OATP1B3” value (OATP1B3 [2]; [9]) was 7.7 and the “typical uptake, wild-type CHO cells” value (wild-type CHO cells) was 4,400 ± 80 fluorescent units. For the same molecule, the “uptake signal, OATP1B3” value (OATP1B3 [4]; 1 µM, 30 min, 24-well plates, versus wild-type CHO) was “about 4.5 fold”, the “Vmax, OATP1B3” value (OATP1B3 [4]; 37 °C, 2 min, 24-well plates) was 4772 ± 709 fluorescent units/mg protein * min and the “fold higher transport efficiency of OATP1B3 than OATP1B1” value (OATP1B3 [4]; Vmax/Km compared) was 2–3 fold. For the same molecule, the Km (OATP1B3 [4]; read-out: apparent Km, OATP1B3, 37 °C, 2 min, 24-well plates, net uptake) was 7.9 ± 2 µM, the “typical uptake, OATP1B1-expressing cells” value (OATP1B1 [3]; [8]) was 15,060 ± 1,540 fluorescent units and the “signal-to-basal ratio of uptake, OATP1B1” value (OATP1B1 [3]; [9]) was 3.4. For the same molecule, the “transported by OATP1B1” value (OATP1B1 [5]; 1 µM, 30 min) was “transported”, the “uptake signal, OATP1B1” value (OATP1B1 [5]; 1 µM, 30 min, versus wild-type CHO) was “about 3 fold” and the “Vmax, OATP1B1” value (OATP1B1 [5]; 37 °C, 2 min) was 961 ± 198 fluorescent units/mg protein * min. For the same molecule, the Km (OATP1B1 [5]; read-out: apparent Km, OATP1B1, 37 °C, 2 min, net uptake) was 3.8 ± 0.7 µM.

B1: OATP1B1 (Homo sapiens) (protein)
chain: MDQNQHLNKTAEAQPSENKKTRYCNGLKMFLAALSLSFIAKTLGAIIMKSSIIHIERRFEISSSLVGFIDGSFEIGNLLVIVFVSYFGSKLHRPKLIGIGCFIMGIGGVLTALPHFFMGYYRYSKETNINSSENSTSTLSTCLINQILSLNRASPEIVGKGCLKESGSYMWIYVFMGNMLRGIGETPIVPLGLSYIDDFAKEGHSSLYLGILNAIAMIGPIIGFTLGSLFSKMYVDIGYVDLSTIRITPTDSRWVGAWWLNFLVSGLFSIISSIPFFFLPQTPNKPQKERKASLSLHVLETNDEKDQTANLTNQGKNITKNVTGFFQSFKSILTNPLYVMFVLLTLLQVSSYIGAFTYVFKYVEQQYGQPSSKANILLGVITIPIFASGMFLGGYIIKKFKLNTVGIAKFSCFTAVMSLSFYLLYFFILCENKSVAGLTMTYDGNNPVTSHRDVPLSYCNSDCNCDESQWEPVCGNNGITYISPCLAGCKSSSGNKKPIVFYNCSCLEVTGLQNRNYSAHLGECPRDDACTRKFYFFVAIQVLNLFFSALGGTSHVMLIVKIVQPELKSLALGFHSMVIRALGGILAPIYFGALIDTTCIKWSTNNCGTRGSCRTYNSTSFSRVYLGLSSMLRVSSLVLYIILIYAMKKKYQEKDINASENGSVMDEANLESLNKNKHFVPSAGADSETHC
For B1, the Km [7] was 38 ± 5 µM.
